# Source: article PMC5155582 (ChemMedChem, 2016)
# Target: T1, CYP2B6 (Homo sapiens, UniProt P20813)
# T1 sequence (P20813 1-491): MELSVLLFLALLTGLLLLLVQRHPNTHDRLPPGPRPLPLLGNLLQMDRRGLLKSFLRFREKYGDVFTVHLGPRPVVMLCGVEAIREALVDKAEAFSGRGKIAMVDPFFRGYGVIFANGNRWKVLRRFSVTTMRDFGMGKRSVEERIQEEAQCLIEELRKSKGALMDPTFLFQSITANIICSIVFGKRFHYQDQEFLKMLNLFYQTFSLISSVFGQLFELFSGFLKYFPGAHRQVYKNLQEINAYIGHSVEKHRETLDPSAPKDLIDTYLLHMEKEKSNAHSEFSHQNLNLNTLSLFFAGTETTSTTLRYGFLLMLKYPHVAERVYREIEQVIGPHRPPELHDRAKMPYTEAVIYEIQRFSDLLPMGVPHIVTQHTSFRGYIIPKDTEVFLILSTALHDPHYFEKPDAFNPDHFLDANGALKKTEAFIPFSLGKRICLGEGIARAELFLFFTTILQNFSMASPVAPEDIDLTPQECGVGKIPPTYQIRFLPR
# Assay: Product formation kinetic analysis
# Format: in vitro ADME
# Settings: cDNA-expressed CYP2B6
# Outline: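 cDNA-expressed CYP2B6 (5–20 nM) in 100 mM potassium phosphate pH 7.4 at 37 °C. Eight substrate concentrations, 0.5–100 μM (0.5–30 μM for one poorly soluble analogue); parent drug run the same way. NADPH regenerating system, 5–20 min, with linearity in enzyme and time set by pilot runs. Ice-cold acetonitrile stop. Product measured by SRM uHPLC-MS/MS or UV, without authentic standards. KM from a substrate-inhibition fit; fold change is analogue KM divided by the parent's 8-hydroxylation KM.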
row,Km,SMILES
1,3.6 ± 1.7 µM,"O=C1Nc2ccc(Cl)cc2[C@@](C#CC2CC2)(C(F)(F)F)O1 [EFV, (4S)-6-Chloro-4-(2-cyclopropylethynyl)-1,4-dihydro-4-(trifluoromethyl)-2H-3,1-benzoxazin-2-one, reference compound]"
2,~1 µM,"CC1Nc2ccc(Cl)cc2C(C#CC2CC2)(C(F)(F)F)O1 (stereo not drawn) [analogue 1, 6-Chloro-4-(2-cyclopropylethynyl)-1,4-dihydro-2-methyl-4-(trifluoromethyl)-2H-3,1-benzoxazine]"
3,14 ± 6.4 µM,"O=C1CC(C#CC2CC2)(C(F)(F)F)c2cc(Cl)ccc2N1 (stereo not drawn) [analogue 4, 6-Chloro-4-(cyclopropylethynyl)-3,4-dihydro-4-(trifluoromethyl)-2(1H)-quinolinone]"

# Target: T2, rat CYP2B1 (Rattus norvegicus, UniProt P00176)
# T2 sequence (P00176 1-491): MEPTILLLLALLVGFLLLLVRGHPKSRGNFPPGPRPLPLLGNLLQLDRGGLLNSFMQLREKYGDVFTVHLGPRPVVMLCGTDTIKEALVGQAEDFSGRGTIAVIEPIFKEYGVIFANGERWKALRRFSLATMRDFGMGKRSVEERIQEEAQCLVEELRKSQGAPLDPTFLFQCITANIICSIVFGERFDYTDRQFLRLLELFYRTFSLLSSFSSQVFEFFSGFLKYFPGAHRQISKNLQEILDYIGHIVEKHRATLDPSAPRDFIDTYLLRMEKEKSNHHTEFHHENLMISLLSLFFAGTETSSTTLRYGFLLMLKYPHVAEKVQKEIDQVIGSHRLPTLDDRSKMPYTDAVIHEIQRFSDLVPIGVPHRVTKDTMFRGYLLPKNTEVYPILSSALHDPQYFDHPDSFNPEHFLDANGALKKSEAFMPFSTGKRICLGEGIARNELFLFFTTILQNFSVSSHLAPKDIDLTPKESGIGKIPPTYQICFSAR
# Assay: Comparison of metabolite formation by cDNA-expressed CYP2B1 and CYP2B6
# Format: in vitro ADME
# Settings: 10 nM cDNA-expressed CYP2B1, 10 μM substrate, 30 min
# Outline: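 cDNA-expressed rat CYP2B1 or human CYP2B6 systems, both with cytochrome b5 (CYP:reductase:b5 molar ratio 1:1:2 for 2B1, 1:10:2 for 2B6), 10 nM, run side by side with 10 μM substrate in 100 mM potassium phosphate pH 7.4. 5 min preincubation at 37 °C, then NADPH regenerating system for 30 min at 37 °C. Acetonitrile stop, then uHPLC-MS or uHPLC-UV (220 nm). CYP2B1 peak height normalised to mean CYP2B6 peak height (100%). Three independent experiments, mean ± SEM.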
row,Metabolite formation by CYP2B1 (in words),SMILES
1,did not form metabolites,"COc1ccc(C(=O)Nc2ccc(Cl)cc2C(O)(C#CC2CC2)C(F)(F)F)cc1 (racemic) [methoxybenzamide analogue, rac N-[4-Chloro-2-[3-cyclopropyl-1-hydroxy-1-(trifluoromethyl)-2-propynyl]phenyl]-4-methoxybenzamide]"
2,M4 and M5 formation,"CCCC#CC1(C(F)(F)F)OC(=O)Nc2ccc(Cl)cc21 (racemic) [pentynyl analogue, rac 6-Chloro-1,4-dihydro-4-(1-pentynyl)-4-(trifluoromethyl)-2H-3,1-benzoxazin-2-one]"
3,displayed activity,Nc1ccc(Cl)cc1[C@](O)(C#CC1CC1)C(F)(F)F [(R)-5-Chloro-α-(cyclopropylethynyl)-2-amino-α-(trifluoromethyl)benzenemethanol]
4,displayed activity,Nc1ccc(Cl)cc1[C@@](O)(C#CC1CC1)C(F)(F)F [(S)-5-Chloro-α-(cyclopropylethynyl)-2-amino-α-(trifluoromethyl)benzenemethanol]
5,M2 formation,"O=C1Nc2ccc(Cl)cc2[C@@](/C=C/C2CC2)(C(F)(F)F)O1 [E-dihydroefavirenz, (E)-Dihydroefavirenz]"

# Same assay, conditions: 10 nM enzyme, 10 μM substrate, 30 min; CYP2B6 peak height set at 100%
row,Metabolite formed by CYP2B1 as percent of metabolite formed by CYP2B6,SMILES
1,~48%,"O=C1Nc2c(O)cc(Cl)cc2[C@@](C#CC2CC2)(C(F)(F)F)O1 [8-OH EFV, 8-hydroxyefavirenz]"
